DAGLB inh – blocks human DAGLB lipase activity; Q8NCG7; 340,000 compounds, 0.059% hits; inhibition, % at 5.17 µM; HEK293T DAGLB membrane lysate, EnzChek fluorogenic substrate; in the data active = inhibition above about 34%
GPR7 antagonist – antagonists of human GPR7 (neuropeptides B/W receptor 1); GPR7-expressing cells, fluorescence antagonist assay; P48145; inhibition, % at 4.4 µM; 290,000 compounds, 1.1% hits; in the data active = inhibition above about 16%, passing the limit was not always enough;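 note: cells stimulated with the agonist NPW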
Target sequence (P48145 whole entry, looked up): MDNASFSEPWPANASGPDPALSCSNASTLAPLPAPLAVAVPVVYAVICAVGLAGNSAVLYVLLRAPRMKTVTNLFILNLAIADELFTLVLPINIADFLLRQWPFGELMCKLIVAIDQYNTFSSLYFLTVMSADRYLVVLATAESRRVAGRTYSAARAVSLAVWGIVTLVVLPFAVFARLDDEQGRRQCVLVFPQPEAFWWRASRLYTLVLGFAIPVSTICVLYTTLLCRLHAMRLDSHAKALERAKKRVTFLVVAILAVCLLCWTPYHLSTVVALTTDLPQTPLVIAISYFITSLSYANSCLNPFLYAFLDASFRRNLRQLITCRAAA
MPTP inh – permeability transition pore inhibition | isolated mouse mitochondria, Ca2+ swelling absorbance, 30 min | inhibition, % at 10 µM | 360,000 compounds, 1.4% hits | AID 602449;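 active = inhibition of 50% or more, scaled per plate between neutral and stimulator controls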
TAAR1 ag – human TAAR1 agonism; CHO RD-HGA16 TAAR1, Fluo-8 calcium fluorescence; vehicle wells 0%, saturating PEA agonist 100%; activation, % at 3 µM; AID 624467; Q96RJ0; 360,000 compounds, 0.99% hits;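 active = activation above the mean activation of all test compounds in the run plus 3 SD, cut at about 38% in these data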
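Assay system: CHO-derived RD-HGA16 cells with stable Gα16 and human TAAR1; timing: 17-24 h seeding, 75 min 37 °C dye, 30 min RT; read-out: % activation from peak over basal fluorescence ratio, DMSO-to-PEA scaled; measured by: kinetic Fluo-8 calcium fluorescence; benchmarks: low control DMSO, high control PEA (EC100); doses: 3 µM single concentration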
TAAR1 antag – human TAAR1 antagonism. Q96RJ0. CHO RD-HGA16 TAAR1, Fluo-8 calcium fluorescence, antagonist. inhibition, % at 3 µM. 360,000 compounds, 1.5% hits;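 active = inhibition above a per-plate cutoff, the mean inhibition of test compounds on that plate plus 3 SD, cut at about 49% in these data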
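Material: RD-HGA16 CHO cells with stable hTAAR1 and Gα16; Dosing: single nominal final test compound concentration of 3 µM; Schedule: seeding 17-24 h prior, 75-min 37 °C, 30-min RT dye loading; Detection: kinetic Fluo-8 calcium fluorescence measurement; Measure: % inhibition from peak post-agonist over basal fluorescence ratio; Benchmarks: vehicle and agonist controls.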
TAAR1 nonsel count – nonselective antagonist in TAAR1 antagonist counter-screen | 2,400 compounds, 77% hits | inhibition, % at 3 µM | AID 651780 | counterscreen cell line, calcium fluorescence, antagonist mode | shares compounds with TAAR1 antag; in the data active = inhibition above about 22%;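 note: CHO-Ga16 host cells stimulated with ATP at an EC80 level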
TAAR1 antag conf – confirmation of human TAAR1 antagonists. shares compounds with TAAR1 antag. TAAR1-expressing cells, fluorescence antagonist read-out. inhibition, % at 3 µM. 2,400 compounds, 40% hits. AID 651785; in the data active = inhibition above about 49%;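 note: CHO-Ga16 host cells challenged with agonist PEA near its EC80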
Ga16 nonsel ag – counter-screen for TAAR1 antagonists: nonselective Ga16 agonists | Ga16-expressing cells, calcium fluorescence, agonist counterscreen | activation, % at 3 µM | 2,400 compounds, 18% hits | shares compounds with TAAR1 antag; in the data active = activation above about 12%
TAAR1 ag count – TAAR1 agonism, antagonist counter-screen | shares compounds with TAAR1 antag | hTAAR1 cell line, fluorescence activation, agonist mode | activation, % at 3 µM | 2,400 compounds, 2% hits | AID 651955; in the data active = activation above about 37%;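 note: CHO cells stably expressing TAAR1 with calcium dye readout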
Large screens that a line does not name were inactive (follow-up assays come after a bar, where shown). Rows were chosen to be rich in hits. Some 4% of all compounds tested hit in one or more screens of this group.

Cc1ccc(O)c(NC(=O)c2ccc3c(c2)C(=O)N(Cc2cccnc2)C3=O)c1	TAAR1 antag 77 | TAAR1 nonsel count 34 | TAAR1 antag conf 59 | Ga16 nonsel ag 13 | TAAR1 ag count inactive
COC(CNS(=O)(=O)c1cc2c3c(c1)CCN3C(=O)CC2)OC	none
O=C(C(=O)N1CCC(CNS(=O)(=O)Cc2ccccc2)CC1)c1cccs1	none (no result: DAGLB inh, GPR7 antagonist, MPTP inh)
COc1ccc(C#Cc2ccc(C3=CC(=O)CC(C)(C)C3=O)cc2)cc1	TAAR1 antag 81 (no result: GPR7 antagonist) | TAAR1 nonsel count 28 | TAAR1 antag conf inactive | Ga16 nonsel ag inactive | TAAR1 ag count inactive
CN1C(=O)[C@@]2(C3=C(CCCC3=O)OC3=C2C(=O)OC2(CCCCC2)C3)c2ccccc21	none (no result: DAGLB inh, GPR7 antagonist, MPTP inh)
O=C(c1coc(=O)c(Br)c1)N1CCC(C(O)(c2ccccc2)c2ccccc2)CC1	none
Cc1cccc(NC(=O)COC(=O)CN2C(=O)C3CCCCC3C2=O)c1C (centres undefined)	none (no result: GPR7 antagonist)
Cc1cccc(C(=O)Oc2ccc(/C=N/NC(=O)c3ccccc3O)cc2)c1	TAAR1 antag 68.3 | TAAR1 nonsel count 49.2 | TAAR1 antag conf 57.7 | Ga16 nonsel ag inactive | TAAR1 ag count inactive
Cc1nc(Cl)sc1C(=O)Nc1ccccc1	none
Cc1cc(NC(=O)c2ccccc2NS(=O)(=O)c2c(C)c(C)cc(C)c2C)no1	none
O=C(NC1CCCCC1)C(c1ccnc2ccccc12)N1CCc2ccccc2C1 (centres undefined)	none (no result: DAGLB inh, GPR7 antagonist)
O=C(CSC1=NCCS1)NC(c1ccccc1)c1ccccc1	none
COc1ccccc1/C=N/NC(=O)c1ccccc1Cl	none
COc1ccc(N2CCN(C(=O)c3ccc(-c4nc5ccccc5s4)o3)CC2)cc1	none (no result: GPR7 antagonist)
Cc1cccc(-c2noc(-c3ccccc3C(=O)NCc3ccco3)n2)c1	TAAR1 antag 52 | TAAR1 nonsel count 26 | TAAR1 antag conf inactive | Ga16 nonsel ag inactive | TAAR1 ag count inactive
O=C(CSc1nnc(-c2ccc(Br)cc2)o1)Nc1cccc2ccccc12	TAAR1 antag 59 | TAAR1 nonsel count 30 | TAAR1 antag conf inactive | Ga16 nonsel ag inactive | TAAR1 ag count inactive
CC(O)C(NS(=O)(=O)c1ccc(Cl)cc1)C(=O)OCCOc1ccc(F)cc1 (centres undefined)	none (no result: GPR7 antagonist)
CCCCC[C@H](C)N1C[C@@H](COCc2ccccc2)Oc2cc(N3CCC[C@@H]3COC)ccc2S1(=O)=O	none (no result: DAGLB inh, GPR7 antagonist)
COc1ccc(/C=C2/SC(=O)N(NS(=O)(=O)c3ccccc3)C2=S)cc1OC	TAAR1 antag 63.4 | TAAR1 nonsel count 28.6 | TAAR1 antag conf inactive | Ga16 nonsel ag inactive | TAAR1 ag count inactive
O=C(Nc1c2c(nn1-c1ccccc1)CS(=O)C2)c1ccc(S(=O)(=O)N2CCOCC2)cc1 (centres undefined)	TAAR1 antag 51 | TAAR1 nonsel count inactive | TAAR1 antag conf inactive | Ga16 nonsel ag inactive | TAAR1 ag count inactive
COCc1ccc(C(=O)Nc2cccc(S(=O)(=O)N(C)c3ccccc3)c2)cc1	TAAR1 antag 53 (no result: GPR7 antagonist) | TAAR1 nonsel count 32 | TAAR1 antag conf inactive | Ga16 nonsel ag inactive | TAAR1 ag count inactive
COc1ccc(CC(=O)N(Cc2ccccc2)c2ccccc2)cc1S(=O)(=O)N1CCOCC1	TAAR1 antag 81.7 | TAAR1 nonsel count 31.7 | TAAR1 antag conf 55.0 | Ga16 nonsel ag 14.7 | TAAR1 ag count inactive
CCOC(=O)C1=CCN(S(=O)(=O)c2ccc(F)cc2)C1c1ccc(Cl)c(Cl)c1 (centres undefined)	none (no result: DAGLB inh, GPR7 antagonist)
COc1ccccc1C=NNC(=O)c1ccccc1OCCOc1ccccc1	TAAR1 antag 61.6 (no result: GPR7 antagonist) | TAAR1 nonsel count 21.4 | TAAR1 antag conf 51.1 | Ga16 nonsel ag inactive | TAAR1 ag count inactive
CCOC(=O)N1CCN(C(=O)CSc2nc3c([nH]c4ccccc43)c(=O)n2CCOC)CC1	TAAR1 antag 55.4 | TAAR1 nonsel count 28.2 | TAAR1 antag conf inactive | Ga16 nonsel ag inactive | TAAR1 ag count inactive
O=C(CCc1nc2ccccc2c(=O)[nH]1)N1CCN(S(=O)(=O)c2ccc(Cl)c(C(F)(F)F)c2)CC1	TAAR1 antag 62 (no result: GPR7 antagonist) | TAAR1 nonsel count 39 | TAAR1 antag conf 50 | Ga16 nonsel ag 16 | TAAR1 ag count inactive

Bioassay records as filed in PubChem BioAssay.
